Values after ≈ are worked out from the molar mass of the structure shown.
Assays:
[1] = Dissociation constant (pKa); type: physicochemical
[2] = Partition coefficient (logD7.4); details: octanol/water, pH 7.4
Rattus norvegicus [3] = experiment: Dose required to decrease heart rate after iv injection to spinal rats; type: functional
In short: (§1)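 Male Chbb:THOM rats, 200–250 g, under pentobarbital sodium 50 mg/kg ip, atropine sulfate 1 mg/kg sc, trachea cannulated. Medulla cut at C1, brain destroyed, artificially ventilated. Jugular iv injections given cumulatively, dose doubled every 2 min, 3 doses per animal, top cumulative dose 10 mg/kg. ECG-triggered tachograph heart rate. D150 (dose lowering rate 150 beats/min) read graphically from log dose–response curves; n = 6 rats.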

Rattus norvegicus [4] = species: Rattus norvegicus; experiment: Evaluated for decreased heart rate in spinal rats, relative activity was determined; type: functional; in short: as §1
Cavia porcellus [5] = species: Cavia porcellus; experiment: Evaluated for decrease in spontaneous frequency of atrial rate in isolated guinea pig atria; type: functional; details: Cardiac atrium
In short: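 Atria dissected from guinea pigs of various breeds (300–500 g, either sex) and suspended in modified Tyrode's solution gassed with 98% O2/2% CO2, resting tension 1 g. Spontaneously beating atria at 37 °C, equilibrated at least 30 min until rate stable within 5 beats/min. Drug added cumulatively, concentration doubled every 10 min. EC30 = concentration reducing predrug rate by 30%, read from curves.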

Cavia porcellus [6] = species: Cavia porcellus; experiment: Evaluated for decrease in maximal driving frequency in isolated guinea pig atria; type: functional
In short: (§2)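 Guinea pig left atria in modified Tyrode's gassed 98% O2/2% CO2, 1 g resting tension, driven with 1 ms pulses at 3× threshold. Runs separated by 5 min at 0.5 Hz. Control is the mean of 3 predrug runs; the value is the mean of runs at 5 and 10 min after each cumulative addition, concentration doubled every 10 min. EC30 read from curves.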

[7] = EC30 ratio of contractility to atrial rate in isolated guinea pig atria; type: functional, Cardiac atrium
In short: (§3)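 Ratios of EC30 values from isolated guinea pig atria. Atrial rate was measured in spontaneously beating atria at 37 °C after at least 30 min of equilibration, until rate varied by no more than 5 beats/min. Contractility was measured in left atria driven at 2.5 Hz, 30 °C. Maximal driving frequency was found by stepwise pacing. Compound was added cumulatively, concentration doubled every 10 min.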

[8] = EC30 ratio of maximal driving frequency to atrial rate in isolated guinea pig atria; type: functional, Cardiac atrium; in short: as §3
Cavia porcellus [9] = species: Cavia porcellus; experiment: Evaluated for decrease in contractility in isolated guinea pig atria; type: functional
In short: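 Electrically driven left guinea pig atria (300–500 g, either sex) in modified Tyrode's gassed 98% O2/2% CO2, 30 °C, 1 g resting tension. Stimulation 3 ms rectangular pulses at 1.5× threshold, 2.5 Hz, after 20 min equilibration. Isometric force in grams. Concentrations added cumulatively, doubled every 10 min, one atrium per experiment. EC30 (30% fall from predrug value) read from curves.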

Cavia porcellus [10] = species: Cavia porcellus; experiment: Evaluated for increase in maximal driving frequency in isolated guinea pig atria; type: functional; in short: as §2
[11] = Ratio of contractility to atrial rate in isolated guinea pig atria; type: functional, Cardiac atrium; in short: as §3

pKa [1]	logD [2]	SMILES	D150 (Rattus norvegicus [3])	Relative activity (Rattus norvegicus [4])	EC30 (Cavia porcellus [5]) [µg/mL]	EC30 (Cavia porcellus [6]) [µg/mL]	Ratio [7]	Ratio [8]	EC30 (Cavia porcellus [9]) [µg/mL]	EC30 (Cavia porcellus [10]) [µg/mL]	Ratio [11]
11.2	0.27	Brc1cccc(Br)c1N(CC1CCCCC1)C1=NCCN1	6.5 mg/kg	0.095	–	–	–	–	–	–	–
11	-0.55	CCCN(C1=NCCN1)c1c(Br)cccc1Br	0.65 mg/kg	0.95	–	–	–	–	–	–	–
10.9	-0.92	Clc1cccc(Cl)c1N(CC1CC1)C1=NCCN1	0.65 mg/kg	0.95	–	–	–	–	–	–	–
10.9	-1.12	Brc1cccc(Br)c1N(CC1CC1)C1=NCCN1	0.62 mg/kg	1	0.65 (≈ 1.74 µM)	12 (≈ 32.2 µM)	146	18	95 (≈ 255 µM)	–	–
10.8	-0.79	Clc1cccc(Br)c1N(CC1CC1)C1=NCCN1	0.42 mg/kg	1.48	–	–	–	–	–	–	–
11.1	-1.01	CCN(C1=NCCN1)c1c(Br)cccc1Br	0.75 mg/kg	0.83	–	–	–	–	–	–	–
11	-0.52	Brc1ccc(Br)c(N(CC2CC2)C2=NCCN2)c1	5 mg/kg	0.12	–	–	–	–	–	–	–
11.1	-0.41	Brc1cccc(N(CC2CC2)C2=NCCN2)c1Br	7.5 mg/kg	0.083	–	–	–	–	–	–	–
11.2	-0.31	Brc1ccc(N(CC2CC2)C2=NCCN2)c(Br)c1	10 mg/kg	0.062	–	–	–	–	–	–	–
10.7	-1.03	Fc1cccc(Br)c1N(CC1CC1)C1=NCCN1	1.5 mg/kg	0.41	–	–	–	–	–	–	–
10.9	0.32	Brc1cccc(Br)c1N(CC1CCCC1)C1=NCCN1	1.3 mg/kg	0.48	–	–	–	–	–	–	–
10.9	-0.06	Brc1cccc(Br)c1N(CC1CCC1)C1=NCCN1	1.2 mg/kg	0.52	–	–	–	–	–	–	–
12.4	-1.03	Brc1cccc(Br)c1N(CC1CC1)C1=NCCCN1	1.1 mg/kg	0.56	–	–	–	–	–	–	–
10.3	-1.41	Fc1cccc(F)c1N(CC1CC1)C1=NCCN1	4.8 mg/kg	0.13	–	–	–	–	–	–	–
11	-0.64	CC(C)CN(C1=NCCN1)c1c(Br)cccc1Br	1.35 mg/kg	0.46	–	–	–	–	–	–	–
11.2	-1.3	Brc1ccccc1N(CC1CC1)C1=NCCN1	4.4 mg/kg	0.14	–	–	–	–	–	–	–

Continued, compound first:

SMILES	pKa [1]	logD [2]	D150 (Rattus norvegicus [3])	Relative activity (Rattus norvegicus [4])	EC30 (Cavia porcellus [5]) [µg/mL]	EC30 (Cavia porcellus [6]) [µg/mL]	Ratio [7]	Ratio [8]	EC30 (Cavia porcellus [9]) [µg/mL]	EC30 (Cavia porcellus [10]) [µg/mL]	Ratio [11]
Brc1cccc(Br)c1N(Cc1ccccc1)C1=NCCN1	10.4	-0.05	2.5 mg/kg	0.25	–	–	–	–	–	–	–
C#CCN(C1=NCCN1)c1c(Br)cccc1Br	10.1	-0.18	1.25 mg/kg	0.5	–	–	–	–	–	–	–
Fc1cccc(Cl)c1N(CC1CC1)C1=NCCN1	10.8	-0.98	0.74 mg/kg	0.84	–	–	–	–	–	–	–
Brc1cccc(Br)c1N(C1=NCCN1)C1CCCCC1	11.3	0.14	2.6 mg/kg	0.24	–	–	–	–	–	–	–
CCCCN(C1=NCCN1)c1c(Br)cccc1Br	11	-2.5	1.35 mg/kg	0.46	–	–	–	–	–	–	–
Cc1cccc(Cl)c1N(CC1CC1)C1=NCCN1	11.3	-0.99	1.85 mg/kg	0.34	–	–	–	–	–	–	–
C=C[C@H]1CN2CC[C@H]1C[C@@H]2[C@@H](O)c1ccnc2ccc(OC)cc12 [QUINIDINE]	–	–	–	–	7.2 (≈ 22.2 µM)	6.5 (≈ 20 µM)	8.6	0.9	62 (≈ 191 µM)	–	–
C=CCCN(C1=NCCN1)c1c(Br)cccc1Br	11.2	-0.63	1 mg/kg	0.62	–	–	–	–	–	–	–
C=C(C)CN(C1=NCCN1)c1c(Br)cccc1Br	10.7	-0.66	2.1 mg/kg	0.3	–	–	–	–	–	–	–
C/C=C/CN(C1=NCCN1)c1c(Br)cccc1Br	11	-0.49	0.7 mg/kg	0.88	–	–	–	–	–	–	–
C=C(C)CCN(C1=NCCN1)c1c(Br)cccc1Br	10.9	0.02	1.03 mg/kg	0.6	–	–	–	–	–	–	–
C[N+](C)(C)CCOC(N)=O.[Cl-] [CARBACHOL]	–	–	–	–	0.029	–	–	–	0.0065	0.09	0.22
C=CCN(C1=NCCN1)c1c(Cl)cccc1Cl [ALINIDINE]	10.4	-1.66	2.5 mg/kg	0.25	–	–	–	–	–	–	–
CC(C)=CCN(C1=NCCN1)c1c(Br)cccc1Br	10.8	-0.14	3.5 mg/kg	0.18	–	–	–	–	–	–	–
Fc1cccc(C(F)(F)F)c1N(CC1CC1)C1=NCCN1	10.7	-0.95	1.8 mg/kg	0.34	–	–	–	–	–	–	–
N=C(N)N(CC1CC1)c1c(Br)cccc1Br	11.9	-0.63	>10 mg/kg	<0.062	–	–	–	–	–	–	–
CCCCCN(C1=NCCN1)c1c(Br)cccc1Br	11	0.32	1.6 mg/kg	0.39	–	–	–	–	–	–	–
Brc1cccc(Br)c1N(Cc1cccs1)C1=NCCN1	10.5	-0.1	1.9 mg/kg	0.33	–	–	–	–	–	–	–
CN(C1=NCCN1)c1c(Br)cccc1Br	10.7	–	1.4 mg/kg	–	–	–	–	–	–	–	–
CC(C)CCN(C1=NCCN1)c1c(Br)cccc1Br	10.9	0.16	1.3 mg/kg	0.48	–	–	–	–	–	–	–
Brc1cccc(Br)c1N(C1=NCCN1)C1CCCC1	11.2	-0.29	1 mg/kg	0.62	–	–	–	–	–	–	–
Brc1cccc(Br)c1N(Cc1ccco1)C1=NCCN1	10.5	-0.52	2.8 mg/kg	0.22	–	–	–	–	–	–	–
COc1ccc(CCN(C)CCCC(C#N)(c2ccc(OC)c(OC)c2)C(C)C)cc1OC (stereo not given)	–	–	–	–	0.2 (≈ 0.44 µM)	6.5 (≈ 14.3 µM)	–	–	0.24 (≈ 0.528 µM)	–	1.2
CC(C)N(C1=NCCN1)c1c(Br)cccc1Br	11.2	-0.82	2.3 mg/kg	0.27	–	–	–	–	–	–	–
Brc1ccc(N(CC2CC2)C2=NCCN2)cc1Br	–	–	>>10 mg kg-1	<<0.062	–	–	–	–	–	–	–
C=CCN(C1=NCCN1)c1c(Br)cccc1Br	10.7	-0.75	1.5 mg/kg	0.41	–	–	–	–	–	–	–
